Here are results for 19 molecules from ChEMBL document CHEMBL3860021, “Screening and Design of Inhibitor Scaffolds for the Antibiotic Resistance Oxacillinase-48 (OXA-48) through Surface Plasmon Resonance Screening” (J Med Chem, 2016).

Calls of active or inactive are those of the source. The rule behind the calls is not given here. Where only a bound is given, the exact number is not on record here.

Data set [1] addresses T1, Beta-lactamase OXA-48 (Klebsiella pneumoniae, UniProt Q6XEC0). Kind of data set: Binding affinity to native signal deficient and TEV cleavage site containing His-tagged Klebsiella pneumoniae OXA-48 expressed in Escherichia coli assessed as dissociation constant by SPR assay.
The target of data set [2] is T1, Beta-lactamase OXA-48. Kind of data set: Inhibition of native signal containing Klebsiella pneumoniae OXA-48 using nitrocefin substrate pre-incubated for 5 mins before substrate addition.
Data set [3] is described as follows: Inhibition of beta-lactamase VIM-2 (unknown origin).
In data set [4] the target is Beta-lactamase OXA-48 (Klebsiella pneumoniae) (UniProt Q6XEC0). The experiment in a line: Inhibition of native signal containing Klebsiella pneumoniae OXA-48 at 1.5 uM using nitrocefin substrate pre-incubated for 5 mins before substrate addition. In short, it runs like this:
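Avibactam dilution series (50 nM–20 µM) was preincubated about 5 min with 100 pM nOXA-48, then started with 25 µM nitrocefin. Buffer was phosphate pH 7.0 with 50 mM NaHCO3 and 0.2 mg/ml BSA, at 25 °C. Competition read-out from initial hydrolysis rates.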

Data set [5] shares this target. The experiment in a line: Binding affinity to native signal deficient and TEV cleavage site containing His-tagged Klebsiella pneumoniae OXA-48 expressed in Escherichia coli assessed as association rate constant by SPR assay. The procedure, abridged:
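SPR with tOXA-48 amine-coupled to a CM5 chip (~5000 RU, immobilised from 10 mM MES pH 5.5). Meropenem was injected as a 2-fold series, 62.5 nM-32 µM, at 30 µL/min, with 60 s contact and 240 s dissociation. Sensorgrams were double-referenced and fitted to a 1:1 kinetic model.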

Data set [6] concerns the target T1, Beta-lactamase OXA-48. Kind of data set: Binding affinity to native signal deficient and TEV cleavage site containing His-tagged Klebsiella pneumoniae OXA-48 expressed in Escherichia coli assessed as dissociation rate constant by SPR assay. In short, it runs like this: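 tOXA-48 (E. coli BL21 Star (DE3) pRARE, His tag removed by TEV, cation-exchange polished) amine-coupled to CM5 chip (~5000 RU, from 25 µg/mL in 10 mM MES pH 5.5). Fragments 2-fold series 118-900 µM (or 1.8-900 µM), double-referenced, steady-state fit. Meropenem 62.5 nM-32 µM, 1:1 kinetic fit.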

Substrate in data set [7]: CC1(C)S[C@@H]2[C@H](NC(=O)Cc3ccccc3)C(=O)N2[C@H]1C(=O)O
Kind of data set: (§1) Activity of native signal containing Klebsiella pneumoniae OXA-48 by Michaelis-Menten kinetics assay. In short, it runs like this: (§2)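 Steady-state kinetics of nOXA-48 at 25 °C in 100 mM sodium phosphate pH 7.0, 50 mM NaHCO3, 0.2 mg/ml BSA. Substrates were ampicillin, benzylpenicillin, cefepime, CENTA, meropenem, imipenem and nitrocefin, each over its own concentration range, with 100 pM–140 nM enzyme. Reactions were enzyme-started and followed spectrophotometrically. Velocities came from the linear phase, fitted to Michaelis-Menten.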

Substrate in data set [8]: CC1(C)S[C@@H]2[C@H](NC(=O)[C@H](N)c3ccccc3)C(=O)N2[C@H]1C(=O)O
Described as §1. The procedure, abridged:
as §2

Substrate in data set [9]: CO/N=C(\C(=O)N[C@@H]1C(=O)N2C(C(=O)[O-])=C(C[N+]3(C)CCCC3)CS[C@H]12)c1csc(N)n1
The data set is described as §1. In short, it runs like this:
as §2

Substrate in data set [10]: C[C@@H](O)[C@H]1C(=O)N2C(C(=O)O)=C(SCCNC=N)C[C@H]12
Described as §1. In short, it runs like this:
as §2

Substrate in data set [11]: C[C@@H](O)[C@H]1C(=O)N2C(C(=O)O)=C(S[C@@H]3CN[C@H](C(=O)N(C)C)C3)[C@H](C)[C@H]12
Described as §1. In short, it runs like this: as §2

Substrate in data set [12]: O=C(Cc1cccs1)N[C@@H]1C(=O)N2C(C(=O)O)=C(/C=C/c3ccc([N+](=O)[O-])cc3[N+](=O)[O-])CS[C@H]12
Described as §1. In short, it runs like this:
as §2

Substrate in data set [13]: O=C(Cc1cccs1)N[C@@H]1C(=O)N2C(C(=O)O)=C(CSc3ccc([N+](=O)[O-])c(C(=O)O)c3)CS[C@H]12
The data set is described as §1. In short, it runs like this: as §2

Substrate in data set [14]: CC1(C)S[C@@H]2[C@H](NC(=O)Cc3ccccc3)C(=O)N2[C@H]1C(=O)O
Kind of data set: (§3) Activity of native signal containing Klebsiella pneumoniae OXA-48 assessed as ratio of Kcat to Km by Michaelis-Menten kinetics assay. The procedure, abridged:
as §2

Substrate in data set [15]: CC1(C)S[C@@H]2[C@H](NC(=O)[C@H](N)c3ccccc3)C(=O)N2[C@H]1C(=O)O
The description is as §3. The procedure, abridged:
as §2

Substrate in data set [16]: CO/N=C(\C(=O)N[C@@H]1C(=O)N2C(C(=O)[O-])=C(C[N+]3(C)CCCC3)CS[C@H]12)c1csc(N)n1
The description is as §3. In short, it runs like this: as §2

Substrate in data set [17]: C[C@@H](O)[C@H]1C(=O)N2C(C(=O)O)=C(SCCNC=N)C[C@H]12
The data set is described as §3. The procedure, abridged: as §2

Substrate in data set [18]: C[C@@H](O)[C@H]1C(=O)N2C(C(=O)O)=C(S[C@@H]3CN[C@H](C(=O)N(C)C)C3)[C@H](C)[C@H]12
The data set is described as §3. The procedure, abridged:
as §2

Substrate in data set [19]: O=C(Cc1cccs1)N[C@@H]1C(=O)N2C(C(=O)O)=C(/C=C/c3ccc([N+](=O)[O-])cc3[N+](=O)[O-])CS[C@H]12
The data set is described as §3. In short, it runs like this:
as §2

Substrate in data set [20]: O=C(Cc1cccs1)N[C@@H]1C(=O)N2C(C(=O)O)=C(CSc3ccc([N+](=O)[O-])c(C(=O)O)c3)CS[C@H]12
The data set is described as §3. In short, it runs like this: as §2

Substrate in data set [21]: O=C(Cc1cccs1)N[C@@H]1C(=O)N2C(C(=O)O)=C(/C=C/c3ccc([N+](=O)[O-])cc3[N+](=O)[O-])CS[C@H]12
Kind of data set: Activity of native signal deficient and TEV cleavage site containing His-tagged Klebsiella pneumoniae OXA-48 expressed in Escherichia coli by Michaelis-Menten kinetics assay. In short, it runs like this: (§4)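 His-tag-removed tOXA-48 from E. coli BL21 Star (DE3) pRARE, purified by HisTrap, TEV cleavage and cation exchange. Hydrolysis of nitrocefin (10-300 µM) was read at 482 nm with 1 nM enzyme. Buffer was 100 mM phosphate pH 7.0, 50 mM NaHCO3, 0.2 mg/ml BSA at 25 °C. Enzyme-started; linear-phase rates were fitted to Michaelis-Menten.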

Substrate in data set [22]: O=C(Cc1cccs1)N[C@@H]1C(=O)N2C(C(=O)O)=C(/C=C/c3ccc([N+](=O)[O-])cc3[N+](=O)[O-])CS[C@H]12
The experiment in a line: Activity of native signal deficient and TEV cleavage site containing His-tagged Klebsiella pneumoniae OXA-48 expressed in Escherichia coli assessed as ratio of Kcat to Km by Michaelis-Menten kinetics assay. In short, it runs like this:
as §4

With `O=C(O)c1cccc(-c2cccnc2)c1`, the Kd at Beta-lactamase OXA-48 [1] came to 280 µM. For the same molecule, at Beta-lactamase OXA-48 [2], it took 240 µM to reach half-maximal inhibition (IC50).

As for `O=C(O)c1cc(-c2ccncc2)cc(-c2ccncc2)c1`, the Kd at Beta-lactamase OXA-48 [1] turned out to be 50 µM. The IC50 on Beta-lactamase OXA-48 [2] turned out to be 18 µM. For the same molecule, the inhibition entry in [3] was “Active”.

On to `O=C(O)c1ccc2ccncc2c1`, for which the dissociation constant Kd on Beta-lactamase OXA-48 [1] turned out to be 1180 µM. Also, the IC50 at Beta-lactamase OXA-48 [2] was determined as 2200 µM.

The molecule `O=C(O)CSc1ccnc2cc(Cl)ccc12` showed an IC50 at Beta-lactamase OXA-48 [2] of 220 µM.

With `O=C(O)c1cccc(-c2ccccc2)c1`, on Beta-lactamase OXA-48 [1], the dissociation constant (Kd) amounted to 370 µM. The IC50 on Beta-lactamase OXA-48 [2] worked out at 260 µM.

Consider `O=C(O)c1ccc(Oc2ccccc2)cc1`, for which, at Beta-lactamase OXA-48 [1], the Kd is 660 µM. Moreover, the IC50 against Beta-lactamase OXA-48 [2] came out at 870 µM.

As for `O=C(O)c1cccc(-c2nccs2)c1`, the Kd at Beta-lactamase OXA-48 [1] was 310 µM. This molecule showed a half-inhibitory concentration (IC50) against Beta-lactamase OXA-48 [2] of 250 µM.

For the molecule `O=C(O)c1ccccn1` [2-PICOLINIC ACID], the dissociation constant (Kd) at Beta-lactamase OXA-48 [1] is more than 1000 µM. The molecule also yielded an IC50 at Beta-lactamase OXA-48 [2] of more than 2000 µM.

`c1ccc(-c2ccncc2)cc1`: at Beta-lactamase OXA-48 [1], the dissociation constant Kd is more than 1000 µM. This molecule had an IC50 against Beta-lactamase OXA-48 [2] of more than 2000 µM.

For `O=C(O)c1cccc(C#Cc2ccccc2)c1`, on Beta-lactamase OXA-48 [2], the IC50 was 480 µM.

For `O=C(O)CCCc1c[nH]c2ccccc12`, the Kd on Beta-lactamase OXA-48 [1] stood at 430 µM. On Beta-lactamase OXA-48 [2], the IC50 is 480 µM.

With `O=C(O)c1cccc(-c2ccncc2)c1`, the Kd on Beta-lactamase OXA-48 [1] came to 280 µM. On Beta-lactamase OXA-48 [2], this molecule yielded a half-maximal inhibitory concentration (IC50) of 250 µM.

The molecule `NC(=O)[C@@H]1CC[C@@H]2CN1C(=O)N2OS(=O)(=O)O` registered an inhibition in data set [4] of 50%.

In the case of `C[C@@H](O)[C@H]1C(=O)N2C(C(=O)O)=C(S[C@@H]3CN[C@H](C(=O)N(C)C)C3)[C@H](C)[C@H]12` [MEROPENEM], the Ka in data set [5] turned out to be 4 ×10⁴ /M/s. In addition, the dissociation rate constant (koff) at Beta-lactamase OXA-48 [6] is 0.3463 s⁻¹. Besides, the Kd at Beta-lactamase OXA-48 [1] worked out at 0.85 µM.

In the case of `CC(=O)c1cccc(-c2ccncc2)c1`, on Beta-lactamase OXA-48 [1], the equilibrium dissociation constant (Kd) was more than 1000 µM. On Beta-lactamase OXA-48 [2], this molecule showed an IC50 of more than 2000 µM.

Take `Nc1cccnc1-c1cccc(C(=O)O)c1`: the Kd at Beta-lactamase OXA-48 [1] came out at 330 µM. Besides, at Beta-lactamase OXA-48 [2], the concentration for half-maximal inhibition (IC50) was 180 µM.

As to `O=C(O)c1ccc2[nH]ccc2c1`, on Beta-lactamase OXA-48 [1], the dissociation constant Kd was 1380 µM. This molecule showed an IC50 at Beta-lactamase OXA-48 [2] of 1390 µM.

With `Cc1cc2ccc(C(=O)O)cc2cn1`, at Beta-lactamase OXA-48 [1], the dissociation constant Kd is 700 µM. The molecule also returned an IC50 on Beta-lactamase OXA-48 [2] of 1020 µM.

B1: Beta-lactamase OXA-48 (Klebsiella pneumoniae), Q6XEC0 (protein)
chain: MRVLALSAVFLVASIIGMPAVAKEWQENKSWNAHFTEHKSQGVVVLWNENKQQGFTNNLKRANQAFLPASTFKIPNSLIALDLGVVKDEHQVFKWDGQTRDIATWNRDHNLITAMKYSVVPVYQEFARQIGEARMSKMLHAFDYGNEDISGNVDSFWLDGGIRISATEQISFLRKLYHNKLHVSERSQRIVKQAMLTEANGDYIIRAKTGYSTRIEPKIGWWVGWVELDDNVWFFAMNMDMPTSDGLGLRQAITKEVLKQEKIIP
In the case of B1, the Km in data set [7] came to 700 µM; in data set [8] it was 150 µM; in data set [9], 300 µM; in data set [10] it was 7.9 µM; in data set [11] it was 1 µM; in [12] it was 90 µM. Moreover, the Michaelis-Menten constant (Km) in [13] was 24 µM; in data set [21], 150 µM. For the same molecule, the kcat in data set [7] worked out at 8000 s⁻¹; in data set [8], 560 s⁻¹; in [9], 9 s⁻¹; in data set [10], 4.5 s⁻¹; in data set [11], 0.098 s⁻¹; in [12] it was 1500 s⁻¹. Also, the kcat in data set [13] worked out at 0.66 s⁻¹; in data set [21], 2300 s⁻¹. Further, the kcat/Km in data set [14] amounted to 1.1 ×10⁷ /M/s; in [15], 3.7 ×10⁶ /M/s; in data set [16] it was 3 ×10⁴ /M/s; in data set [17], 5.7 ×10⁵ /M/s; in data set [18], 9.8 ×10⁴ /M/s; in [19], 1.7 ×10⁷ /M/s. Also, the kcat/Km in [20] stood at 2.8 ×10⁴ /M/s; in data set [22], 1.5 ×10⁷ /M/s.
